A short description of test [1]: DPPH radical scavenging activity at 10 ug by TLC autographic assay. In kind it is functional. The essentials:
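TLC autography on silica gel 60 F254 plates developed in petroleum ether–EtOAc (1:2), dried, then sprayed with 0.2% DPPH in MeOH. Plates were read 30 min after spraying; active zones show as yellow spots on a purple background.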
On the technique in general: The DPPH test is a chemical assay of radical scavenging.

Test [2] can be described thus: Antioxidant activity against beta-carotene assessed as inhibition of bleaching at 10 ug. Format: functional. Put shortly:
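Silica gel 60 F254 TLC plates developed in petroleum ether–EtOAc (1:2), then dried and sprayed with 0.05% β-carotene in CHCl3. Plates were kept under UV 254 nm until the background discolored. Inhibition of bleaching was read on the plate.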

The test system of test [3] is Cladosporium cucumerinum. Kind of test: Antifungal activity against Cladosporium cucumerinum at 20 ug. Format: functional, organism-based.
Test [4] concerns Cladosporium cucumerinum. Briefly: Antifungal activity against Cladosporium cucumerinum at 40 ug. In kind it is functional, organism-based.
Test [5] can be described thus: DPPH radical scavenging activity at 10 ug by TLC autographic assay.
The subject of test [6] is Cladosporium cucumerinum. Kind of test: Antifungal activity against Cladosporium cucumerinum at 10 ug. Format: functional, organism-based.

SMILES strings stand for the structures. The source made the active and inactive calls. The rule behind the calls is not given here.

For the molecule `COc1ccc([C@@H]2OC[C@@H]3[C@H]2CO[C@H]3c2ccc(OC)c(OC)c2)cc1OC`, the outcome in test [1], in test [2] and in test [3] was Active.
For `C/C(=C/CC/C(C)=C/CCC1(C)CCc2cc(O)cc(C)c2O1)C(=O)O` (centres undefined), the outcome in test [1], in test [4], in test [2] and in test [5] was Active.
For `COc1cc([C@@H]2OC[C@@H]3[C@H]2CO[C@@H]3c2ccc(OC)c(OC)c2)ccc1O`, the outcome in test [1], in test [2] and in test [3] was Active.
Take `COc1ccc([C@H]2OC[C@@H]3[C@H]2CO[C@H]3c2ccc(OC)c(OC)c2)cc1OC`: the result in test [1], in test [2] and in test [3] was Active.
On to `Clc1ccc(COC(Cn2ccnc2)c2ccc(Cl)cc2Cl)c(Cl)c1` (centres undefined), for which, in test [6], the outcome was Active.

The values are drawn from ChEMBL document CHEMBL1151323, “Use of on-flow LC/1H NMR for the study of an antioxidant fraction from Orophea enneandra and isolation of a polyacetylene, lignans, and a tocopherol derivative” (J Nat Prod, 1998).
